In ChEMBL document CHEMBL3244323, “[1-Penicillamine,2-leucine]oxytocin. Synthesis and pharmacological and conformational studies of a potent peptide hormone inhibitor” (J Med Chem, 1979):
Positions count from the first letter of the chain named. Calls of active or inactive are those of the source. The rule behind the calls is not given here. *1 amine or outer side, *2 acyl side, *3 side chain or, on linkers, in order; H or OH if unused. Where a SMILES comes first, the peptide text is derived from it. Bridges are numbered along the chain shown (N, C = ends). [ ]: non-standard residue; d: D form. Tyr(3,5-Br2) = N[C@@H](Cc1cc(Br)c(O)c(Br)c1)C(=O)O; X1 = CCC(CC)(CC(=O)[*:1])S[*:2]; X2 = CC(C)(CC(=O)[*:1])S[*:2]; Pen = CC(C)(S)[C@H](N)C(=O)O

What was measured:
[1] = target: T1, Oxytocin receptor (Homo sapiens, UniProt P30559); assay: Antagonist activity at oxytocin receptor (unknown origin) assessed as inhibition of agonist-induced oxytocic response; details: read-out: pA2 (converted)
T1 sequence (P30559 whole entry): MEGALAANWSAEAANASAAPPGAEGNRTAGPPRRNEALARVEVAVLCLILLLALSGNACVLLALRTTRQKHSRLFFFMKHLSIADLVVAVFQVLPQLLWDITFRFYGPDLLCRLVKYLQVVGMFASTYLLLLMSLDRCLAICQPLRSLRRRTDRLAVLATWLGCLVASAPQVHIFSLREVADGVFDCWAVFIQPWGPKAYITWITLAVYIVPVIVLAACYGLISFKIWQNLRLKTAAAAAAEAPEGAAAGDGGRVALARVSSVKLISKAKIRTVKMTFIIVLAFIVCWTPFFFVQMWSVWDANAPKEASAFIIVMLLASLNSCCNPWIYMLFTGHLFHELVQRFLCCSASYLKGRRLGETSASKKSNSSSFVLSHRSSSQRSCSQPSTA
Procedure, shortened: (§1)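 Isolated uteri from rats in natural estrus, suspended in Mg-free van Dyke-Hasting's solution with isotonic contraction recording, bath 30 °C. Antagonism of oxytocin was analysed by the Schild method. pA2 is the negative log of the average molar antagonist concentration that reduces the response to 2x units of oxytocin to the response to x units.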

[2] = target: T2, Oxytocin receptor (Rattus norvegicus, UniProt P70536); assay: Antagonist activity at oxytocin receptor in rat assessed as inhibition of agonist-induced oxytocic response; details: read-out: pA2 (converted); procedure, shortened: as §1
T2 sequence (P70536 whole entry): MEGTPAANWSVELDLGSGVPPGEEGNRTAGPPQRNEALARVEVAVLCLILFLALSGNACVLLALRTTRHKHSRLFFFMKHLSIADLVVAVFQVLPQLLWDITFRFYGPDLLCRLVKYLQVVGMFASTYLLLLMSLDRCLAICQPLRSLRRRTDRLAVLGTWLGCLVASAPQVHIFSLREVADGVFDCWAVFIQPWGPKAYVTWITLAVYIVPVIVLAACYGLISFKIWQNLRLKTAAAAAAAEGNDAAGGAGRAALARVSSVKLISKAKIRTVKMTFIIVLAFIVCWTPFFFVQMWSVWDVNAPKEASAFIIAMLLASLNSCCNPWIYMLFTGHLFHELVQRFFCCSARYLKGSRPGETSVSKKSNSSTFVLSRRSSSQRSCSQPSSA

[3] = target: T3, Oxytocin receptor (Mus musculus) (UniProt P97926); assay: Antagonist activity at oxytocin receptor in mouse mammary gland tissue assessed as inhibition of oxytocin-induced milk ejection at 7.5X10'-6 M by spectrophotometry
T3 sequence (whole entry): T2 sequence (P70536 whole entry) with V11I, E23A, R27L, Q33R, G159A, A169V, N245S, F344L, V361I
Procedure, shortened: (§2)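 Mouse mammary gland tissue was incubated in vitro with oxytocin alone, or with oxytocin plus antagonist at up to 10^-5 M. Released milk was measured spectrophotometrically as absorbance. Values are mean ± SE from tissue of four mice.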

[4] = target: T2, Oxytocin receptor; assay: Antagonist activity at oxytocin receptor in isolated rat uterus assessed as inhibition of oxytocin-induced oxytocic response; details: read-out: pA2 (converted); procedure, shortened: as §1
[5] = target: T4, Oxytocin receptor (Rattus norvegicus) (UniProt P70536); assay: Antagonist activity at oxytocin receptor in isolated rat uterus assessed as inhibition of oxytocin-induced oxytocic response at 20:1 compound to oxytocin ratio pretreated up to 90 secs prior to oxytocin addition
T4 sequence (whole entry): T2 sequence (P70536 whole entry)

[6] = target: T4, Oxytocin receptor (Rattus norvegicus); assay: Antagonist activity at oxytocin receptor in isolated rat uterus assessed as inhibition of oxytocin-induced oxytocic response at 20:1 compound to oxytocin ratio pretreated for 10 to 20 secs prior to oxytocin addition; details: concentration not given here
[7] = target: T4, Oxytocin receptor (Rattus norvegicus); assay: Antagonist activity at oxytocin receptor in isolated rat uterus assessed as inhibition of oxytocin-induced oxytocic response at 20:1 compound to oxytocin ratio followed by compound washout
[8] = target: T4, Oxytocin receptor (Rattus norvegicus); assay: Antagonist activity at oxytocin receptor in isolated rat uterus assessed as incidence of regular phasic contractions of uterus at 0.25 ug/ml
[9] = target: T4, Oxytocin receptor (Rattus norvegicus); assay: Antagonist activity at oxytocin receptor in isolated rat uterus assessed as inhibition of oxytocic response at 0.25 ug/ml pretreated for 30 secs prior to oxytocin addition relative to control
[10] = target: T4, Oxytocin receptor (Rattus norvegicus); assay: Antagonist activity at oxytocin receptor in isolated rat uterus assessed as reduction of subsequent contractions at 0.25 ug/ml measured during 10 mins interval of compound dosing
[11] = target: T4, Oxytocin receptor (Rattus norvegicus); assay: Antagonist activity at oxytocin receptor in isolated rat uterus assessed as inhibition of oxytocic response at 0.25 ug/ml added simultaneously with oxytocin
[12] = target: T4, Oxytocin receptor (Rattus norvegicus); assay: Antagonist activity at oxytocin receptor in isolated rat uterus assessed as incidence of regular phasic contractions of uterus at 0.25 ug/ml measured during 6 mins interval of compound dosing
[13] = target: T4, Oxytocin receptor (Rattus norvegicus); assay: Antagonist activity at oxytocin receptor in isolated rat uterus assessed as inhibition of oxytocin-induced contractions at 0.25 ug/ml dosed at the peak of first contraction measured during 10 mins interval of compound dosing
[14] = target: T4, Oxytocin receptor (Rattus norvegicus); assay: Antagonist activity at oxytocin receptor in isolated rat uterus assessed as inhibition of oxytocin-induced oxytocic response at 0.25 ug/ml followed by compound washout
[15] = target: T3, Oxytocin receptor (Mus musculus); assay: Agonist activity at oxytocin receptor in mouse mammary gland tissue assessed as milk-ejecting activity at 10^-5 M by spectrophotometry
[16] = target: T5, Oxytocin receptor (Homo sapiens) (UniProt P30559); assay: Agonist activity at oxytocin receptor (unknown origin)
T5 sequence (whole entry): T1 sequence (P30559 whole entry)

[17] = target: T3, Oxytocin receptor (Mus musculus); assay: Antagonist activity at oxytocin receptor in mouse mammary gland tissue assessed as inhibition of oxytocin-induced milk ejection by spectrophotometry; procedure, shortened: as §2

For CC[C@H](C)[C@@H]1NC(=O)[C@H](Cc2ccc(O)cc2)NC(=O)CC(CC)(CC)SSC[C@@H](C(=O)N2CCC[C@H]2C(=O)N[C@@H](CC(C)C)C(=O)NCC(N)=O)NC(=O)[C@H](CC(N)=O)NC(=O)[C@H](CC(C)C)NC1=O (YILNCPLG-NH2; linker N-5 via X1), the Kb [1] was 95.5 nM.
For CC[C@H](C)[C@@H]1NC(=O)[C@H](Cc2ccc(O)cc2)NC(=O)CC(C)(C)SSC[C@@H](C(=O)N2CCC[C@H]2C(=O)N[C@@H](CC(C)C)C(=O)NCC(N)=O)NC(=O)[C@H](CC(N)=O)NC(=O)[C@H]([C@@H](C)O)NC1=O (YITNCPLG-NH2; linker N-5 via X2), the Kb [2] was 31.6 nM.
CC[C@H](C)[C@@H]1NC(=O)[C@H](Cc2ccc(O)cc2)NC(=O)CC(CC)(CC)SSC[C@@H](C(=O)N2CCC[C@H]2C(=O)N[C@@H](CC(C)C)C(=O)NCC(N)=O)NC(=O)[C@H](CC(N)=O)NC(=O)[C@H](CCC(N)=O)NC1=O (YIQNCPLG-NH2; linker N-5 via X1) showed a Kb [1] of 57.5 nM.
In the case of CC[C@H](C)[C@@H]1NC(=O)[C@H](CC(C)C)NC(=O)[C@@H](N)C(C)(C)SSC[C@@H](C(=O)N2CCC[C@H]2C(=O)N[C@@H](CC(C)C)C(=O)NCC(N)=O)NC(=O)[C@H](CC(N)=O)NC(=O)[C@H](CCC(N)=O)NC1=O (H-[Pen]LIQNCPLG-NH2; disulfide 1-6), the inhibition [3] is reported as “Active”, the Kb [4] is reported as 72.4 nM and the inhibition [5] is reported as “Active”. The inhibition [6] was 50%, the inhibition [7] was “inactive” and the Activity [8] was “inactive”. The inhibition [9] was 60%, the Activity [10] was “Active” and the inhibition [11] was “inactive”. For the same compound, the inhibition [12] was “inactive”, the inhibition [13] was “Active” and the inhibition [14] was “inactive”. For the same compound, the Activity [15] was “inactive”.
For CC[C@H](C)[C@@H]1NC(=O)[C@H](Cc2cc(Br)c(O)c(Br)c2)NC(=O)CCSSC[C@@H](C(=O)N2CCC[C@H]2C(=O)N[C@@H](CC(C)C)C(=O)NCC(N)=O)NC(=O)[C@H](CC(N)=O)NC(=O)[C@H](CCC(N)=O)NC1=O, the Kb [2] was 89.1 nM.
CC[C@H](C)[C@@H]1NC(=O)[C@H](CC(C)C)NC(=O)[C@@H](N)CSSC[C@@H](C(=O)N2CCC[C@H]2C(=O)N[C@@H](CC(C)C)C(=O)NCC(N)=O)NC(=O)[C@H](CC(N)=O)NC(=O)[C@H](CCC(N)=O)NC1=O (H-CLIQNCPLG-NH2; disulfide 1-6) gave an Activity [16] of 0.5 U/mg.
For CC[C@H](C)[C@@H]1NC(=O)[C@H](Cc2ccc(O)cc2)NC(=O)CC(C)(C)SSC[C@@H](C(=O)N2CCC[C@H]2C(=O)N[C@@H](CC(C)C)C(=O)NCC(N)=O)NC(=O)[C@H](CC(N)=O)NC(=O)[C@H](CCC(N)=O)NC1=O (YIQNCPLG-NH2; linker N-5 via X2), the Kb [1] was 115 nM.
In the case of CC[C@H](C)[C@@H]1NC(=O)[C@H](Cc2ccc(O)cc2)NC(=O)CCSSCC(C(=O)N2CCC[C@H]2C(=O)N[C@@H](CC(C)C)C(=O)NCC(N)=O)NC(=O)[C@H](CC(N)=O)NC(=O)[C@H](CCC(N)=O)NC1=O (single isomer, unassigned), the Activity [16] is reported as 803 U/mg.
In the case of CC[C@H](C)[C@@H]1NC(=O)[C@H](Cc2ccc(O)cc2)NC(=O)[C@@H](N)C(C)(C)SSC[C@@H](C(=O)N2CCC[C@H]2C(=O)N[C@@H](CC(C)C)C(=O)NCC(N)=O)NC(=O)[C@H](CC(N)=O)NC(=O)[C@H](CC(C)C)NC1=O (H-[Pen]YILNCPLG-NH2; disulfide 1-6), the Kb [1] is reported as 170 nM.
In the case of CC[C@H](C)[C@@H]1NC(=O)[C@H](Cc2ccc(O)cc2)NC(=O)[C@@H](N)C(C)(C)SSC[C@@H](C(=O)N2CCC[C@H]2C(=O)N[C@@H](CC(C)C)C(=O)NCC(N)=O)NC(=O)[C@H](CC(N)=O)NC(=O)[C@H](CCC(N)=O)NC1=O, the inhibition [17] is reported as “Active” and the Kb [1] is reported as 138 nM.
CC[C@H](C)[C@@H]1NC(=O)[C@H](Cc2cc(Br)c(O)c(Br)c2)NC(=O)CC(CC)(CC)SSC[C@@H](C(=O)N2CCC[C@H]2C(=O)N[C@@H](CC(C)C)C(=O)NCC(N)=O)NC(=O)[C@H](CC(N)=O)NC(=O)[C@H](CCC(N)=O)NC1=O ([Tyr(3,5-Br2)]IQNCPLG-NH2; linker N-5 via X1) showed a Kb [2] of 83.2 nM.
